From PubChem
GSK3beta inhib = blocks human GSK3beta kinase activity. activity score (negative = inhibition), % at 10 µM. P49841. AID 2097. 0.038% of 300,000 active. GST-GSK3beta kinase, ADP-Glo luminescence, 60 min; active compounds read low;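 active = more than half of replicate wells score below -50%, meaning over 50% inhibition versus plate controls; inconclusive = some replicates but at most half score below -50%; inactive = no replicate scores below -50%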
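Test system: GST-tagged human GSK3beta kinase, cell-free; evaluation: activity score scaled between in-plate DMSO and GW8510 controls; measured by: ADP-Glo luminescence; incubation: 60 min reaction, RT; benchmarks: DMSO and 20 µM GW8510; reagent: peptide substrate plus 25 µM ATP (final); medium: Tris/MgCl2 kinase buffer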
GSK3A inh = blocks human GSK-3 alpha kinase; P49840; ADP-Glo luminescence, 60 min; 0.1% of 320,000 active; inhibition, % at 10 µM; AID 2650;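 active = more than half of replicates show inhibition above 20%; inconclusive = some but at most half of replicates above 20% inhibition; inactive = no replicate shows inhibition above 20%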;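 note: GST-tagged GSK-3 alpha with peptide substrate and 25 µM ATP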
Target sequence (P49840 whole entry, looked up): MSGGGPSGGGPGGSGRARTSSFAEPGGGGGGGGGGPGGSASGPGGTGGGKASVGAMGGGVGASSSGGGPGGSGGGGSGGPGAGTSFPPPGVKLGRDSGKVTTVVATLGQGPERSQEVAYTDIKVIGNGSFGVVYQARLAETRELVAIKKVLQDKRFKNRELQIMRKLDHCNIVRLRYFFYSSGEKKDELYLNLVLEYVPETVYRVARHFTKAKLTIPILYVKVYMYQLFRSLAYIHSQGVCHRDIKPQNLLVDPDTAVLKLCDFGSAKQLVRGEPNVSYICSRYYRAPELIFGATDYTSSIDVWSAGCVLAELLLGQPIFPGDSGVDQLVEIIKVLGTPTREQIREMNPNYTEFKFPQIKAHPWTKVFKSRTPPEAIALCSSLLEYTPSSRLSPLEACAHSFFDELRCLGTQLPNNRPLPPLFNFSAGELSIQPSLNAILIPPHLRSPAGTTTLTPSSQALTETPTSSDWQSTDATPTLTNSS
STK33 inh = inhibitors of human STK33 kinase; purified STK33, MBP phosphorylation, ADP-Glo luminescence; inhibition, % at 10 µM; 0.073% of 320,000 active;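 active = inhibition at or above 25%, using the most active replicate where run in duplicate; inactive = inhibition below 25%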
AI-2 QS modul = Vibrio harveyi AI-2 quorum sensing modulation | Vibrio harveyi JMH597 AI-2 luminescence/OD600 ratio, 9 h; active compounds read low; strain lacks LuxN and CqsS sensors; 0 = neutral-control median | activity change, % at 7.5 µM | 0.4% of 300,000 active; in the data active = activity change below about -75%, passing the limit was not always enough; inconclusive = no clear call, values can overlap the other calls;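 note: luminescence divided by OD600 gain over 9 h not by final OD600 alone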
DYRK1A inh = inhibitors of rat Dyrk1A kinase; 0.43% of 310,000 active; Q63470; inhibition, % at 12.5 µM; AID 504441; ADP-Glo luminescence, NFATc1 peptide; in the data active = inhibition above about 50%
Rce1 inhib = blocks yeast Ras-converting enzyme; yeast membranes, quenched prenylated peptide cleavage fluorescence; calls only; 0.27% of 290,000 active; Q03530;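 active = fall in fluorescence gain of 50% or more versus controls, with final raw signal at or below 3038400; inconclusive = same 50% fall but final raw signal above 3038400; inactive = fall in fluorescence gain under 50%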
Target sequence (Q03530 whole entry, looked up): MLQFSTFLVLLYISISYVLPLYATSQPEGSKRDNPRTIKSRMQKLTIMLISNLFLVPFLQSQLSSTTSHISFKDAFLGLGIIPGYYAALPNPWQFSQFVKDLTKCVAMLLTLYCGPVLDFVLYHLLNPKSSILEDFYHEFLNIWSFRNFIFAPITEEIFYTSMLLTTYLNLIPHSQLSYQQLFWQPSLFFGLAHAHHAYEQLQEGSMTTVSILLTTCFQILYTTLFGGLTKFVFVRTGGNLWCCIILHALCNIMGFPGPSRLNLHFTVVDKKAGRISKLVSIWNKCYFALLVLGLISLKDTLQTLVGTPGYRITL
JMH597 growth rt = retest Vibrio harveyi JMH597 growth inhibition; shares compounds with AI-2 QS modul; OD600 absorbance, 9 h; lacks LuxN and CqsS sensors; growth inhibition, % at 7.5 µM; 1% of 750 active; AID 2726;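 active = every replicate shows growth inhibition above 50%; inconclusive = at least half, but not all, replicates pass that cutoff; inactive = fewer than half of replicates pass it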
BB721 const-QS lum = retest counter-screen: lowers luminescence of constitutive-QS Vibrio harveyi BB721 | inhibition, % at 7.5 µM | 95% of 750 active | shares compounds with AI-2 QS modul | 9 h;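 active = inhibition above about 80% in every replicate, not just on average, limit read from the data; inconclusive = at least half of replicates past the limit, but not all; inactive = fewer than half of replicates past the limit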
BB721 growth = retest: inhibitors of Vibrio harveyi BB721 growth. shares compounds with AI-2 QS modul. OD600 absorbance, 9 h. growth inhibition, % at 7.5 µM. 3% of 750 active. AID 2728;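 active = every replicate shows growth inhibition above 50%; inconclusive = at least half but not all replicates above 50% inhibition; inactive = under half of replicates above 50% inhibition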
JMH597 AI-2 mod = Vibrio harveyi AI-2 signaling luminescence modulation – JMH597 strain, confirmation; shares compounds with AI-2 QS modul; Vibrio harveyi JMH597 AI-2 quorum sensing luminescence, 9 h; luxN and CqsS knockout, AI-2 only; inhibition, % at 7.5 µM; 97% of 750 active;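 active = every replicate shows more than 75% inhibition of signal versus neutral control wells; inconclusive = half to three quarters of replicates exceed 75% inhibition; inactive = fewer than half of replicates exceed 75% inhibition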
Dyrk1A artifact = counter-screen for Dyrk1A inhibitors: ADP-Glo luciferase artifacts | AC50, µM (series often up to 12 µM) | ADP-Glo luciferase artifact assay, no Dyrk1A, luminescence | 1,300 tested, under 10 active | shares compounds with DYRK1A inh;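 active = fitted half-maximal dose AC50 no more than ten times the top valid tested dose, with luminescence dropping as dose rises; inconclusive = poor fit, or flat fit with 30 to 70% inhibition; inactive = the rest, signal increases included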
Of the large screens only hits and unclear results are named; the others gave an inactive call (follow-up assays come after a bar, where shown). Rows were chosen to be rich in hits. Some 0.99% of all compounds tested hit in one or more screens of this group.

CCOc1cc(-c2nc3c(C)cccn3c2NCC2CCCO2)ccc1O (stereo not drawn)	Rce1 inhib active
Oc1cc(O)cc(/C=C/c2ccc(O)cc2O)c1	STK33 inh 54 (no result: GSK3beta inhib, AI-2 QS modul, DYRK1A inh, Rce1 inhib)
COc1ccc2c3c([nH]c2c1)C(C)NCC3 (stereo not drawn)	DYRK1A inh 74 | Dyrk1A artifact inactive
COC(=O)C1=C(c2ccc(Cl)c(C(F)(F)F)c2)C[C@@H]2CC[C@H]1N2C(=O)NCCOc1ccc(OC)cc1	DYRK1A inh 57 (no result: GSK3beta inhib, AI-2 QS modul, Rce1 inhib) | Dyrk1A artifact inactive
C=C1C(O)[C@@H]2O[C@]3(CC[C@H](/C=C/C(C)[C@@H]4CC(C)=CC5(O[C@H](C[C@@](C)(O)C(=O)O)CCC5O)O4)O3)CC[C@H]2O[C@@H]1C(O)CC(C)[C@H]1OC2(CCCCO2)CCC1C (stereo partly drawn)	none (no result: GSK3beta inhib, AI-2 QS modul, DYRK1A inh, Rce1 inhib)
Cc1oc(-c2cccs2)nc1CSCC(=O)N1CCC2(CC1)OCCO2	Rce1 inhib active
Cc1nccc2c1[nH]c1ccccc12	DYRK1A inh 76, Rce1 inhib active | Dyrk1A artifact inactive
Cc1[nH]c2ccccc2c1/C=N/O	none
O=C(N/N=C/c1c(O)n(CCc2ccccc2)c(=O)[nH]c1=O)c1ccccc1	none (no result: DYRK1A inh)
CCCCCCN1CCN(c2ccc(Cl)cc2)CC1	none
Cc1ccc(-c2nc3ccc(C)cn3c2CC(=O)N(C)C)cc1	Rce1 inhib active
O=C1CN(O)C(c2ccccc2Cl)=c2cc(Br)ccc2=N1	none
CN1CCc2nc3sc(C#N)c(N)c3c(-c3cccs3)c2C1	GSK3A inh 95, DYRK1A inh 51 | Dyrk1A artifact inactive
COc1cc2c(cc1O)C[C@H]1c3c(cc(O)c(OC)c3-2)CCN1C	DYRK1A inh 71 (no result: GSK3beta inhib, AI-2 QS modul, Rce1 inhib) | Dyrk1A artifact inactive
COC(=O)C1=C(c2ccc(F)cc2OCc2ccccc2)C[C@@H]2CC[C@H]1N2C(=O)NCc1ccccc1	DYRK1A inh 52 (no result: GSK3beta inhib, AI-2 QS modul, Rce1 inhib) | Dyrk1A artifact inactive
C[C@]12CCC3C(CC[C@H]4C[C@H](O)CC[C@]34C)C1CCC2=O (stereo partly drawn)	none (no result: GSK3beta inhib, AI-2 QS modul, DYRK1A inh, Rce1 inhib)
N#C/C(=C\c1ccc(O)cc1)C(=O)O	DYRK1A inh 76 (no result: GSK3beta inhib, GSK3A inh, STK33 inh, AI-2 QS modul, Rce1 inhib) | Dyrk1A artifact inactive
CC[C@@H]1C=CC=CC[C@H](C)[C@@H](O)[C@@H](C)C(=O)[C@H](C)[C@@H](O)[C@H](C)C(=O)[C@H](C)[C@@H](O)[C@H](C)C=CC(=O)O[C@H]2[C@@H](C)[C@@H](CC1)O[C@@]1(CC[C@@H](C)[C@@H](C[C@H](C)O)O1)[C@@H]2C	none (no result: DYRK1A inh)
C[C@]12CCC3C(CC[C@H]4C[C@@H](O)CC[C@]34C)C1C[C@H](Br)[C@@H]2O (stereo partly drawn)	none (no result: GSK3beta inhib, AI-2 QS modul, DYRK1A inh, Rce1 inhib)
ClCCN1CCN(c2ccnc3cc(Cl)ccc23)CC1	GSK3A inh 86
COc1ccc2[nH]c3c(c2c1)CCNC3C (stereo not drawn)	none
CCN(CC)C(=O)c1ccc(NC(=O)Cn2nc(C)c3ccccc3c2=O)cc1	AI-2 QS modul -88 | JMH597 growth rt inactive | BB721 const-QS lum 94 | BB721 growth inactive | JMH597 AI-2 mod 96
COC(=O)C1=C(c2cccc(OCc3ccccc3)c2)C[C@@H]2CC[C@H]1N2C(=O)NCc1ccc2[nH]ccc2c1	none (no result: GSK3beta inhib, AI-2 QS modul, Rce1 inhib)
N#C/C=C/C#N	none (no result: GSK3beta inhib, AI-2 QS modul, DYRK1A inh, Rce1 inhib)
CN1CC(C(=O)c2ccc(Cl)cc2)C(c2ccc(Cl)cc2Cl)C1 (stereo not drawn)	Rce1 inhib active
O=C1NC(=S)NC(=O)C1=Cc1ccc(Br)s1	AI-2 QS modul -87
CCc1nccc2c1[nH]c1ccccc12	DYRK1A inh 59, Rce1 inhib inconclusive | Dyrk1A artifact inactive
Cc1ccc(O)c(CN2CCN(c3ccccc3)CC2)c1	AI-2 QS modul -79 | JMH597 growth rt inactive | BB721 const-QS lum 85 | BB721 growth inactive | JMH597 AI-2 mod 91
N/C(=N\N=C/c1ccc(-c2ccc(O)c(C(=O)O)c2)o1)N[N+](=O)[O-]	DYRK1A inh 83 | Dyrk1A artifact inactive
COC(=O)C1=C(c2cc3ccccc3s2)C[C@@H]2CC[C@H]1N2C	none (no result: GSK3beta inhib, AI-2 QS modul, Rce1 inhib)
Cc1cccn2c(NCC3CCCO3)c(C(C)C)nc12 (stereo not drawn)	none
COc1cc2occc2c2oc(=O)ccc12	none
c1ccc2c(c1)[nH]c1cnccc12	DYRK1A inh 69 | Dyrk1A artifact inactive
O=C(c1cc2cc(Br)ccc2[nH]1)N1CCC2(CC1)OCCO2	AI-2 QS modul inconclusive | JMH597 growth rt inactive | BB721 const-QS lum 94 | BB721 growth inactive | JMH597 AI-2 mod 96
CN1CC(C(=O)c2ccc(Cl)cc2)C(c2ccc(N(C)C)cc2)C1 (stereo not drawn)	none (no result: STK33 inh)
COc1cc2ccc(=O)oc2c2ccoc12	DYRK1A inh 59 | Dyrk1A artifact inactive
CCOc1ccccc1CN1C2CCC1CC(c1ccc(C)cc1)C2 (stereo not drawn)	none
O=[N+]([O-])c1ccc(C[n+]2c(-c3ccccc3)cc(-c3ccccc3)cc2-c2ccccc2)cc1	Rce1 inhib active
CCCN(CCC)C(=O)Cc1c(-c2ccc(Cl)cc2)nc2c(Cl)cc(Cl)cn12	none (no result: GSK3beta inhib, AI-2 QS modul, Rce1 inhib)
O=C1NC(=O)C(Nc2ccccc2)C(=O)N1	none (no result: GSK3beta inhib, GSK3A inh, STK33 inh, AI-2 QS modul, Rce1 inhib)
COc1ccc2c(c1)/C(=C/c1cnc[nH]1)C(=O)N2	GSK3beta inhib -89, GSK3A inh 81, STK33 inh 58, DYRK1A inh 83 | Dyrk1A artifact inactive
Cn1ncnc2c(=O)n(C)c(=O)nc1-2	AI-2 QS modul -81, DYRK1A inh 68
CCN(CC)C(=O)c1ccc(NC(=O)c2ccc(-c3nn(C)c(=O)c4ccccc34)cc2)cc1	none
CCc1ccc(N2C(=O)CC(=O)NC2=O)cc1	none
CN1CCc2cc3c(c4c2C1Cc1ccccc1-4)OCO3 (stereo not drawn)	DYRK1A inh 67 | Dyrk1A artifact inactive
O=c1c2ccccc2[nH]c(=S)n1-c1cccnc1	none (no result: DYRK1A inh)
O=C(Cn1ncn2c(cc3cc(F)ccc32)c1=O)N1CCC2(CC1)OCCO2	none
CN1CCc2cc(O)cc3c2[C@H]1Cc1ccc(O)c(O)c1-3	none
